In ChEMBL document CHEMBL1649165, “Activity profile in vitro of micafungin against Spanish clinical isolates of common and emerging species of yeasts and molds” (2009):
≈ marks a conversion by molar mass, not a printed value.

Columns and labels:
Type in all cases: functional
[1] = test system: Exophiala dermatitidis; assay: Antimicrobial activity against Exophiala dermatitidis by broth microdilution method
[2] = test system: Aspergillus ustus; assay: Antimicrobial activity against Aspergillus ustus by broth microdilution method
Summary of the method: (§1)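 Clinical mould isolates, tested by broth microdilution using the AFST-EUCAST reference method for filamentous fungi. For echinocandins, the endpoint was the minimum effective concentration: the lowest drug concentration giving aberrant hyphal growth, read with an inverted microscope.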

[3] = test system: Ustilago; assay: Antimicrobial activity against Ustilago spp by broth microdilution method
[4] = test system: Fusarium oxysporum; assay: Antimicrobial activity against Fusarium oxysporum by broth microdilution method; summary of the method: as §1
[5] = test system: Candida orthopsilosis; assay: Antimicrobial activity against Candida orthopsilosis by broth microdilution method; conditions: Lodderomyces orthopsilosis
Summary of the method: (§2)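 Clinical isolates from human patients, tested by broth microdilution using the AFST-EUCAST reference procedure for fermentative yeasts. The MIC was read per that reference method.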

[6] = test system: Pichia kudriavzevii; assay: Antimicrobial activity against Candida krusei by broth microdilution method; summary of the method: as §2
[7] = test system: Clavispora lusitaniae; assay: Antimicrobial activity against Candida lusitaniae by broth microdilution method; summary of the method: as §2
[8] = Antimicrobial activity against Hormographiella aspergillata by broth microdilution method; conditions: Coprinopsis cinerea
Summary of the method: (§3)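 Filamentous fungus clinical isolates tested by the AFST-EUCAST reference broth microdilution method for moulds. For echinocandins, the endpoint was the minimum effective concentration: the lowest drug concentration giving aberrant hyphal growth, read with an inverted microscope.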

[9] = test system: Rhodotorula glutinis; assay: Antimicrobial activity against Rhodotorula glutinis by broth microdilution method
Summary of the method: (§4)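 Nonfermentative yeast clinical isolates (Rhodotorula, Trichosporon) tested by broth microdilution. The EUCAST yeast recommendations were followed strictly, with one minor modification to improve growth. MIC was read as the endpoint.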

[10] = test system: Phialemonium curvatum; assay: Antimicrobial activity against Phialemonium curvatum by broth microdilution method; conditions: Thyridium curvatum; summary of the method: as §3
[11] = test system: Exophiala jeanselmei; assay: Antimicrobial activity against Exophiala jeanselmei by broth microdilution method
[12] = test system: Geotrichum candidum; assay: Antimicrobial activity against Galactomyces geotrichum by broth microdilution method
[13] = test system: Aspergillus glaucus; assay: Antimicrobial activity against Aspergillus glaucus by broth microdilution method; summary of the method: as §1
[14] = test system: Cladophialophora bantiana; assay: Antimicrobial activity against Cladophialophora bantiana by broth microdilution method; summary of the method: as §1
[15] = test system: Kazachstania pintolopesii; assay: Antimicrobial activity against Candida pintolopesii by broth microdilution method; conditions: Arxiozyma pintolopesii; summary of the method: as §2
[16] = test system: Lewia infectoria; assay: Antimicrobial activity against Alternaria infectoria by broth microdilution method; summary of the method: as §1
[17] = test system: Meyerozyma guilliermondii; assay: Antimicrobial activity against Candida guilliermondii by broth microdilution method; summary of the method: as §2
[18] = test system: Beauveria bassiana; assay: Antimicrobial activity against Beauveria bassiana by broth microdilution method; summary of the method: as §1
[19] = test system: Trichosporon ovoides; assay: Antimicrobial activity against Trichosporon ovoides by broth microdilution method; summary of the method: as §4
[20] = Antimicrobial activity against Rhizopus microsporus by broth microdilution method; summary of the method: as §3
[21] = test system: Rhodotorula mucilaginosa; assay: Antimicrobial activity against Rhodotorula mucilaginosa by broth microdilution method; summary of the method: as §4
[22] = test system: Fusarium equiseti; assay: Antimicrobial activity against Fusarium equiseti by broth microdilution method; summary of the method: as §1
[23] = test system: Cryptococcus deneoformans; assay: Antimicrobial activity against Cryptococcus neoformans var. neoformans by broth microdilution method
Summary of the method: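 Clinical isolates of nonfermentative yeasts, tested by broth microdilution following EUCAST recommendations. The only change from that method was a minor modification to improve growth.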

[24] = test system: Lomentospora prolificans; assay: Antimicrobial activity against Scedosporium prolificans by broth microdilution method; summary of the method: as §3
[25] = test system: Candida parapsilosis; assay: Antimicrobial activity against Candida parapsilosis by broth microdilution method; conditions: Lodderomyces parapsilosis; summary of the method: as §2
[26] = test system: Rhizomucor; assay: Antimicrobial activity against Rhizomucor spp.by broth microdilution method; summary of the method: as §3
[27] = test system: Debaryomyces hansenii; assay: Antimicrobial activity against Candida famata by broth microdilution method; summary of the method: as §2
[28] = test system: Trichosporon inkin; assay: Antimicrobial activity against Trichosporon inkin by broth microdilution method; summary of the method: as §4
[29] = test system: Cladosporium; assay: Antimicrobial activity against Cladosporium spp. by broth microdilution method; summary of the method: as §1
[30] = test system: Aspergillus nidulans; assay: Antimicrobial activity against Aspergillus nidulans by broth microdilution method; summary of the method: as §1
[31] = test system: Cunninghamella bertholletiae; assay: Antimicrobial activity against Cunninghamella bertholletiae by broth microdilution method; summary of the method: as §1
[32] = test system: Scopulariopsis brevicaulis; assay: Antimicrobial activity against Scopulariopsis brevicaulis by broth microdilution method; summary of the method: as §3
[33] = test system: Fusarium solani; assay: Antimicrobial activity against Fusarium solani by broth microdilution method; summary of the method: as §3
[34] = test system: Saksenaea vasiformis; assay: Antimicrobial activity against Saksenaea vasiformis by broth microdilution method; summary of the method: as §3
[35] = test system: Candida metapsilosis; assay: Antimicrobial activity against Candida metapsilosis by broth microdilution method; conditions: Lodderomyces metapsilosis; summary of the method: as §2
[36] = test system: Aspergillus versicolor; assay: Antimicrobial activity against Aspergillus versicolor by broth microdilution method; summary of the method: as §1
[37] = test system: Lichtheimia corymbifera; assay: Antimicrobial activity against Mycocladus corymbiferus by broth microdilution method; summary of the method: as §3
[38] = test system: Rhizopus arrhizus; assay: Antimicrobial activity against Rhizopus oryzae by broth microdilution method; summary of the method: as §3
[39] = test system: Aureobasidium pullulans; assay: Antimicrobial activity against Aureobasidium pullulans by broth microdilution method
[40] = test system: Hortaea werneckii; assay: Antimicrobial activity against Hortaea werneckii by broth microdilution method
[41] = test system: Neurospora sitophila; assay: Antimicrobial activity against Chrysonilia sitophila by broth microdilution method; summary of the method: as §1

Compound: C[C@@H]1[C@H](O)[C@@H](C)/C=C/C=C/C=C/C=C/C=C/C=C/C=C/[C@H](O[C@@H]2O[C@H](C)[C@@H](O)[C@H](N)[C@@H]2O)C[C@@H]2O[C@](O)(C[C@@H](O)C[C@@H](O)[C@H](O)CC[C@@H](O)C[C@@H](O)CC(=O)O[C@H]1C)C[C@H](O)[C@H]2C(=O)O [AMPHOTERICIN B]
- MIC50 [1]: 0.25 µg/mL (≈ 0.271 µM)
- MIC90 [1]: 1 µg/mL (≈ 1.08 µM)
- MIC50 [2]: 0.5 µg/mL (≈ 0.541 µM)
- MIC90 [2]: > 16 µg/mL
- MIC50 [3]: 0.5 µg/mL (≈ 0.541 µM)
- MIC90 [3]: 8 µg/mL (≈ 8.66 µM)
- MIC50 [4]: 1 µg/mL (≈ 1.08 µM)
- MIC90 [4]: 2 µg/mL (≈ 2.16 µM)
- MIC50 [5]: 0.12 µg/mL (≈ 0.13 µM)
- MIC90 [5]: 1 µg/mL (≈ 1.08 µM)
- MIC50 [6]: 0.5 µg/mL (≈ 0.541 µM)
- MIC90 [6]: 0.5 µg/mL (≈ 0.541 µM)
- MIC50 [7]: 0.06 µg/mL (≈ 0.0649 µM)
- MIC90 [7]: 0.12 µg/mL (≈ 0.13 µM)
- MIC50 [8]: 0.5 µg/mL (≈ 0.541 µM)
- MIC90 [8]: > 16 µg/mL
- MIC50 [9]: 0.5 µg/mL (≈ 0.541 µM)
- MIC90 [9]: 8 µg/mL (≈ 8.66 µM)
- MIC50 [10]: 0.5 µg/mL (≈ 0.541 µM)
- MIC90 [10]: > 16 µg/mL
- MIC50 [11]: 0.25 µg/mL (≈ 0.271 µM)
- MIC90 [11]: 1 µg/mL (≈ 1.08 µM)
- MIC50 [12]: 0.25 µg/mL (≈ 0.271 µM)
- MIC90 [12]: 0.5 µg/mL (≈ 0.541 µM)
- MIC50 [13]: 0.5 µg/mL (≈ 0.541 µM)
- MIC90 [13]: > 16 µg/mL
- MIC50 [14]: 0.25 µg/mL (≈ 0.271 µM)
- MIC90 [14]: 1 µg/mL (≈ 1.08 µM)
- MIC50 [15]: 0.12 µg/mL (≈ 0.13 µM)
- MIC90 [15]: 1 µg/mL (≈ 1.08 µM)
- MIC50 [16]: 0.06 µg/mL (≈ 0.0649 µM)
- MIC90 [16]: > 16 µg/mL
- MIC50 [17]: 0.06 µg/mL (≈ 0.0649 µM)
- MIC90 [17]: 0.5 µg/mL (≈ 0.541 µM)
- MIC50 [18]: 0.5 µg/mL (≈ 0.541 µM)
- MIC90 [18]: > 16 µg/mL
- MIC50 [19]: 0.5 µg/mL (≈ 0.541 µM)
- MIC90 [19]: 8 µg/mL (≈ 8.66 µM)
- MIC50 [20]: 2 µg/mL (≈ 2.16 µM)
- MIC90 [20]: > 16 µg/mL
- MIC50 [21]: 0.12 µg/mL (≈ 0.13 µM)
- MIC90 [21]: 0.5 µg/mL (≈ 0.541 µM)
- MIC50 [22]: 0.5 µg/mL (≈ 0.541 µM)
- MIC90 [22]: > 16 µg/mL
- MIC50 [23]: 0.12 µg/mL (≈ 0.13 µM)
- MIC90 [23]: 2 µg/mL (≈ 2.16 µM)
- MIC50 [24]: > 16 µg/mL
- MIC90 [24]: > 16 µg/mL
- MIC50 [25]: 0.12 µg/mL (≈ 0.13 µM)
- MIC90 [25]: 0.25 µg/mL (≈ 0.271 µM)
- MIC50 [26]: 2 µg/mL (≈ 2.16 µM)
- MIC90 [26]: > 16 µg/mL
- MIC50 [27]: 0.12 µg/mL (≈ 0.13 µM)
- MIC90 [27]: 1 µg/mL (≈ 1.08 µM)
- MIC50 [28]: 0.12 µg/mL (≈ 0.13 µM)
- MIC90 [28]: 1 µg/mL (≈ 1.08 µM)
- MIC50 [29]: 0.25 µg/mL (≈ 0.271 µM)
- MIC90 [29]: 1 µg/mL (≈ 1.08 µM)
- MIC50 [30]: 1 µg/mL (≈ 1.08 µM)
- MIC90 [30]: 4 µg/mL (≈ 4.33 µM)
- MIC50 [31]: 2 µg/mL (≈ 2.16 µM)
- MIC90 [31]: > 16 µg/mL
- MIC50 [32]: 0.5 µg/mL (≈ 0.541 µM)
- MIC90 [32]: > 16 µg/mL
- MIC50 [33]: 1 µg/mL (≈ 1.08 µM)
- MIC90 [33]: 2 µg/mL (≈ 2.16 µM)
- MIC50 [34]: 2 µg/mL (≈ 2.16 µM)
- MIC90 [34]: > 16 µg/mL
- MIC50 [35]: 0.12 µg/mL (≈ 0.13 µM)
- MIC90 [35]: 1 µg/mL (≈ 1.08 µM)
- MIC50 [36]: 1 µg/mL (≈ 1.08 µM)
- MIC90 [36]: 2 µg/mL (≈ 2.16 µM)
- MIC50 [37]: 0.12 µg/mL (≈ 0.13 µM)
- MIC90 [37]: 0.25 µg/mL (≈ 0.271 µM)
- MIC50 [38]: 0.5 µg/mL (≈ 0.541 µM)
- MIC90 [38]: 2 µg/mL (≈ 2.16 µM)
- MIC50 [39]: 0.25 µg/mL (≈ 0.271 µM)
- MIC90 [39]: 1 µg/mL (≈ 1.08 µM)
- MIC50 [40]: 0.25 µg/mL (≈ 0.271 µM)
- MIC90 [40]: 1 µg/mL (≈ 1.08 µM)
- MIC50 [41]: 0.5 µg/mL (≈ 0.541 µM)
- MIC90 [41]: > 16 µg/mL
